In the library only some 5% were active in any assay of this set; here they are far more common.
UPR CHOP act – activators of apoptotic arm of unfolded protein response (CHOP); actives 0.34% (n = 330,000); CHO-CHOP luciferase reporter, UPR activation, luminescence; percent of tunicamycin response over DMSO baseline; activation, % at 10 µM;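 active = at 10 µM dose, activation of 40% or more, normalized to positive control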;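 note: 100% = tunicamycin at 10 µg/mL and 0% = DMSO alone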
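System: CHO CHOP reporter cells. Amount: 500 cells per well. Buffer or medium: F12 medium, 10% FBS. Compound dosing: one dose, 10 µM in 0.5% DMSO. Incubation: 6 h compound exposure at 37 °C after overnight seeding. Technique: Steady-Glo luciferase luminescence. Benchmarks: tunicamycin and DMSO controls.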
UPR XBP1 act – activators of adaptive arm of unfolded protein response (XBP1). actives 0.33% (n = 330,000). AID 463104. activation, % at 20 µM. CHO-XBP1 luciferase reporter, IRE1-XBP1 UPR activation, luminescence; percent of tunicamycin response, DMSO as zero;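 active = versus positive control, 20 µM dose yields 30% or more activation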;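 note: 100% = tunicamycin at 10 µg/mL and 0% = DMSO only wells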
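Material: CHO-XBP1 cells stably carrying IRE1-XBP1-driven luciferase reporter | Medium: F12 with 10% serum | Compound dosing: 20 µM single concentration, DMSO 1% | Incubation: Overnight seeding at 37 °C, 6 h compound treatment at 37 °C | Detection: Steady-Glo luminescence read | Read-out basis: % activation of reporter signal versus tunicamycin and DMSO controls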
Beta apoptosis – beta cell apoptosis inhibition; AID 435005; actives 0.8% (n = 300,000); protection from apoptosis, % (test concentration not listed); INS-1E cytokine-induced death, ATP luminescence, 48 h; percent of positive-control rescue, neutral wells zero;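 active = Every replicate reaches about 75%, or at least half do and their mean reaches it too, limit read from the data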;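 note: 0% = cytokine-treated negative control wells and 100% = positive control rescue; higher means more ATP so stronger rescue from cytokine killing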
CSC inhib – cancer stem cell inhibition; cancer stem cell-like cells viability, luminescence; inhibition, % at 7.5 µM; AID 2717; actives 1.1% (n = 300,000); in the data active = inhibition above about 75%; tested in HMLE shEcad cells
Mdm2 MdmX PPI – human Mdm2/MdmX binding inhibition; O15151+Q00987; SaOS-2 split-luciferase Mdm2/MdmX complementation, luminescence; inhibition, % at 8 µM; actives 3% (n = 330,000); AID 485346;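 active = inhibition of at least 50% at 8 µM in the primary screen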
Target sequence (O15151 whole entry, looked up): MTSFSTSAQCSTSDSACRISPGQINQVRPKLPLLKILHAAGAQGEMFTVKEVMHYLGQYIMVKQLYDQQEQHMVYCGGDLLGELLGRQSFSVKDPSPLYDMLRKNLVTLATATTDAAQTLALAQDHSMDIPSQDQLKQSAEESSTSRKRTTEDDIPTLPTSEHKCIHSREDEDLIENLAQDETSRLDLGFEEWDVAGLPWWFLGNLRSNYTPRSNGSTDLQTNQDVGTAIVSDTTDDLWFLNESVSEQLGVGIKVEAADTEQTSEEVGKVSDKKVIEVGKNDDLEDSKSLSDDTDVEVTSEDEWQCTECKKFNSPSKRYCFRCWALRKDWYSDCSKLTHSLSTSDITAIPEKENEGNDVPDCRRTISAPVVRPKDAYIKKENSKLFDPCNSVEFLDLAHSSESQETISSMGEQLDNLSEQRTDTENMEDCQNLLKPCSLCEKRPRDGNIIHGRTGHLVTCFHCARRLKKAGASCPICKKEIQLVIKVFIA
Target sequence (Q00987 whole entry, looked up): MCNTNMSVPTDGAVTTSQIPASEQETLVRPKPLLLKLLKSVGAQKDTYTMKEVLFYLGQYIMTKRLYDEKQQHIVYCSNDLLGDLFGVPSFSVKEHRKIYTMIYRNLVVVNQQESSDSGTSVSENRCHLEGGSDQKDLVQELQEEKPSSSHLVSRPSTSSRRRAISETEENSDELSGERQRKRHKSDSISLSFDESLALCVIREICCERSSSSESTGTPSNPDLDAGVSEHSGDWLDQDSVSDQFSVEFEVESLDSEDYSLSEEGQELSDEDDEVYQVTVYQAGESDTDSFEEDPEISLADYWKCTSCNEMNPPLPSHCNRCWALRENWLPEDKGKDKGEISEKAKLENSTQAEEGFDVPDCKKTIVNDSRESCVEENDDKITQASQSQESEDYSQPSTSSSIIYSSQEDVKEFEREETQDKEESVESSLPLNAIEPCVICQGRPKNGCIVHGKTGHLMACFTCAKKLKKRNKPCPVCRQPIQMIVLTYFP
T cruzi repl – blocks replication of Trypanosoma cruzi. inhibition, % (concentration not given with the values). actives 1.4% (n = 300,000). AID 1885. T. cruzi beta-gal in NIH3T3, luminescence, 90 h;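 active = mean inhibition across valid replicates above about 55%, limit read from the data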;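 note: signal also drops with host cell toxicity which is not excluded here; 0% = plate median of DMSO wells and 100% = zero luminescence signal; higher percent means less beta-gal luminescence so fewer parasites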
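System: mouse NIH/3T3 fibroblasts infected with β-gal-expressing T. cruzi Tulahuen C4 / Input: NIH/3T3 cells, 5,000 per well / Buffer or medium: Low-serum DMEM with 2% FBS / Probe or stimulus: 5000 reporter trypomastigotes per well / Schedule: ≥90 h infection period, 3 h prior cell attachment / Measured by: GalScreen luminescence, 60 min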
Mdm2-MdmX conf – human Mdm2/MdmX binding inhibition, confirmed; shares compounds with Mdm2 MdmX PPI; luminescent assay; inhibition, % at 8 µM; actives 55% (n = 10,000); in the data active = inhibition above about 40%
Full FLuc ctr – full-length luciferase inhibition in Mdm2/MdmX counter-screen | shares compounds with Mdm2 MdmX PPI | SaOS-2 full-length luciferase counterscreen, luminescence | actives 77% (n = 6,200) | AID 504607 | inhibition, % at 8 µM;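 active = mean inhibition at 8 µM reaching about 37%, which flags the compound as non-specific, limit read from the data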;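 note: p53-null SaOS-2 cells with luciferase driven by a doxycycline-inducible promoter; compound on cells about two nights before reading with doxycycline added after day one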
Numbers without * were called inactive; ? = inconclusive; · = not tested or not shown.

SMILES | UPR CHOP act | UPR XBP1 act | Beta apoptosis | CSC inhib | Mdm2 MdmX PPI | T cruzi repl | Mdm2-MdmX conf | Full FLuc ctr
NC(=O)NCCCC(NC(=O)c1ccc(C#CC2(O)CCCCC2)cc1)C(=O)O (stereo not drawn) | -1 | -3 | 5 | 4 | 61* | 6 | 6 | ·
CC(NCc1cccc(OCc2ccccc2)c1)C(O)c1ccccc1 (stereo not drawn) | 2 | -2 | 0 | 9 | 20 | 9 | · | ·
C=CCNC(=O)c1ccc(CN(c2ccc(OCC)cc2)S(=O)(=O)c2ccc(C)cc2)cc1 | 1 | -3 | -1 | 64 | 50 | 38 | 40 | 50*
Cc1nn(-c2ccccc2)nc1-c1nnc(-c2ccc(C(F)(F)F)cc2)o1 | 0 | 1 | -8 | 2 | 20 | -12 | · | ·
COC(=O)/C(=C1/Oc2ccc(C(C)(C)C)cc2S1)C(F)(F)F | 4 | -3 | 6 | 5 | 18 | -34 | · | ·
COc1ccc(C(=O)CSc2nc(C(C)(C)C)nc3ccccc23)cc1 | 1 | 3 | 4 | 21 | 3 | 23 | · | ·
Cc1cc(=O)oc2cc(OCc3ccc(C(=O)OCC(=O)NC4CCS(=O)(=O)C4)cc3)ccc12 (stereo not drawn) | 11 | 4 | -3 | -6 | 51* | -1 | 15 | ·
O=C(COc1ccc(Oc2ccccc2)cc1)NCc1cn2ccccc2n1 | 1 | 15 | 2 | 60 | 56* | 39 | 57* | 73*
NNc1ccc2c(C(F)(F)F)cc(C(F)(F)F)nc2n1 | -1 | -4 | -6 | 11 | 29 | 0 | · | ·
CCOC(=O)c1ccc(-c2c(-c3cc(OC)c(OC)c(OC)c3)noc2C)cc1F | -2 | 6 | 1 | 68 | 62* | 27 | 52* | 89*
COc1ccc2c(c1)c(C(O)CN1CCC3(CC1)OCCO3)c(C)n2C (stereo not drawn) | · | · | · | · | · | 2 | · | ·
Cc1ccc(NC(=S)NCc2ccc3[nH]c4c(c3c2)CCCC4)cc1 | 2 | 1 | -4 | · | 72* | -1 | 8 | ·
Cn1c(=O)c(C(=O)Nc2ccccc2S(N)(=O)=O)c(O)c2ccccc21 | 1 | 0 | 4 | -6 | -16 | -5 | · | ·
CCc1ccc(S(=O)(=O)/N=C2\C=C(Nc3ccc(O)cc3)C(=O)c3ccccc32)cc1 | 3 | -10 | 115* | · | 100* | 52 | 97* | 2
Cc1cc(S(=O)(=O)N2CCN(c3ncccn3)CC2)ccc1-n1cnnn1 | 0 | 2 | 3 | 16 | 15 | 5 | · | ·
CNC(=O)c1ccc(-c2sc3nc(N4CCOCC4)c4c(c3c2N)CC(C)(C)OC4)o1 | 1 | 2 | 16 | -4 | 61* | 9 | -8 | ·
COc1cc(Nc2c3c(nc4ccccc24)CCCC3)cc(OC)c1OC | 2 | 0 | -6 | -4 | 68* | 41 | 64* | 76*
Oc1ccc(NC(=S)N=Nc2c(O)[nH]c3ccccc23)cc1 | 1 | 0 | 3 | 12 | 36 | -35 | · | ·
CN(Cc1nccs1)C(=O)C1CCC(=O)N(CCCc2ccccc2)C1 (stereo not drawn) | 1 | -1 | · | · | 20 | -3 | · | ·
CCCNC(=O)CN1C(=O)c2ccccc2Sc2ncccc21 | 2 | -3 | -2 | -3 | 16 | -5 | · | ·
O=C(NCc1ccccc1)C1=C[C@@H](c2csc3ccccc23)C[C@@H](OCCCCO)O1 | 4 | -1 | 116* | 14 | 74* | 44 | 75* | 39*
CC(OC(=O)Cn1[nH]c(=O)c2ccccc2c1=O)C(=O)Nc1ccccc1[N+](=O)[O-] (stereo not drawn) | 1 | 0 | · | 0 | -12 | -1 | · | ·
COc1ccc(N=Cc2c(O)ccc3ccccc23)cc1 | 0 | -4 | -4 | 11 | 12 | -1 | · | ·
O=C(N/N=C\c1cc(Br)ccc1O)c1ccc(S(=O)(=O)N2CCCCC2)cc1 | -2 | 3 | 100* | 104* | 70* | 59* | 75* | 21
CCN(CC)CCCN(C(=O)c1ccc(F)cc1)c1nc(-c2ccc(OC)cc2)cs1 | 1 | -4 | -13 | 8 | 31 | 27 | · | ·
Cc1cc(SCc2ccc(Cl)cc2Cl)nc(=O)[nH]1 | 1 | -2 | -2 | 62 | 53* | -6 | 30 | ·
COc1ccc(N2CCN(c3ncnc4c3cnn4-c3ccc(C)cc3C)CC2)cc1 | 4 | 0 | · | -12 | 27 | ? | · | ·
CCCC1/C(=N/O)CC(c2ccccc2)NC1c1ccccc1 (stereo not drawn) | -1 | -7 | · | 2 | 59* | -1 | 62* | 64*
O=C(Nc1ccccc1[N+](=O)[O-])c1cc2ccccc2nc1Cl | 22 | 4 | -8 | · | 64* | -10 | -26 | ·
Cc1ccc(Nc2c(-c3ccccn3)nc3cccc(C)n23)cc1 | 21 | 17 | 117* | ? | 87* | 59* | 91* | 21

Compound activity (PubChem)
